High-throughput results deposited in PubChem BioAssay by several laboratories.
WT yeast gro inh: growth inhibition of WT yeast, mitochondrial fusion screen; AID 1362; hit rate 2.1% among 190,000; inhibition, % at 10 µM; mitochondrial fusion phenotypic screen, WT strain; in the data active = inhibition above about 58%; tested in S. cerevisiae
Diaph inh CS: inhibits diaphorase or chemically oxidizes, flagging diaphorase assay artifacts; diaphorase resazurin-to-resorufin fluorescence, NADH, 16 min; bacterial (C. kluyveri) enzyme, not human; inhibition, % at 20 µM; hit rate 0.69% among 190,000;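 active = primary screen inhibition at 20 µM above a set limit, cut at about 50% in these data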;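 also: plate controls were DMSO with full reaction for no effect and wells lacking NADH for full effect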
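Benchmarks: positive control wells lacking NADH, neutral wells with DMSO only. System: bacterial diaphorase enzyme (C. kluyveri). Input: 0.14 U/mL diaphorase, enzyme working solution. Detection: resorufin fluorescence, excitation 544 nm, emission 590 nm. Times: 16-min room-temperature incubation before reading.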
G6PDH counter: counter-screen for G6PDH assay hits: L. mesenteroides G6PDH inhibition | Purified L. mesenteroides G6PDH, diaphorase/resazurin coupled fluorescence, 45 min | inhibition, % at 5 µM | hit rate 0.12% among 200,000
L major viab: reduces viability of Leishmania major promastigotes; resazurin fluorescence viability; inhibition, % at 10 µM; hit rate 9% among 200,000; AID 1063;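 also: promastigotes grown with compound for 44 hours at 28 °C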
Diaph act CS: diaphorase activation or chemical reduction counter-screen; Diaphorase/resazurin coupled assay, resorufin fluorescence, 16 min; active compounds read high; 1 = vehicle wells, 0 = NADH-free wells; activation factor at 20 µM; hit rate 0.005% among 190,000; AID 1229;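 active = diaphorase activity raised at least twofold by the compound at 20 µM; inactive = activation factor below 2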
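Test system: Clostridium kluyveri diaphorase, purified enzyme. Buffer or medium: 50 mM HEPES pH 7.4 buffer plus MgCl2 and Tween 20. Also added: 0.114 mM NADH and 0.1 mM resazurin, final amounts. Dosing: compound 20 µM once, DMSO 1%. Schedule: 16 min enzyme reaction, ambient temperature. Detection: fluorescence of resorufin, 544 nm excitation, 590 nm emission.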
Starred values were filed as active, the others as inactive; . = no result shown. This is a sample that favours compounds with a hit; in the whole collection about 11% have one here. Rule as the data show it, unless noted: active = inhibition above about 50%; inactive = the rest.

SMILES | WT yeast gro inh | Diaph inh CS | G6PDH counter | L major viab | Diaph act CS
O=C(Nc1ccccc1)Nc1cc(OCC(F)(F)F)cc(OCC(F)(F)F)c1 | 86.0* | 24.0 | -2.0 | 100.3* | 0.8
COc1cc(CNCc2ccccn2)ccc1OCc1c(Cl)cccc1Cl | 1.4 | -7.5 | -4.4 | 100.2* | 1.1
CCc1ccc(NC(=O)CC2C(=O)N(c3ccc(C)cc3)C(=O)N2CCc2ccncc2)cc1 (centres undefined) | 5.8 | 17.3 | 5.0 | 51.4* | 0.8
CCOC(=O)c1c(-c2ccccc2)csc1NC(=S)NC | -2.4 | 24.1 | 2.8 | 61.6* | 0.8
Cc1cc(Cl)c(OCCCCN2CCOCC2)c(Br)c1 | 4.1 | 5.1 | 11.5 | 97.6* | 0.9
C=CCN(CC=C)CCOc1ccc(OC(C)C)cc1 | -2.3 | 18.5 | 2.6 | 21.1 | 0.8
COc1ccc(C(NC(C)=O)c2c(O)ccc3ccccc23)cc1OC (centres undefined) | 1.0 | -2.1 | -0.7 | 7.7 | 1
COc1ccc(OC)c(-c2csc(N(CC3CCCO3)C(=O)C3CCCCC3)n2)c1 (centres undefined) | 26.9 | 27.7 | 6.3 | 4.0 | 0.7
COc1cccc(NC(=S)N2CCN(C(c3ccccc3)c3ccccc3)CC2)c1 | 48.6 | 23.3 | 0.7 | 10.8 | 0.8
Fc1ccc(CO/N=C/C2=C(Cl)c3ccccc3CC2)cc1 | 58.0* | 14.3 | -5.0 | -2.8 | 0.9
COc1cc(NC(=O)c2ccccc2)c(OC)cc1NC(C)=O | -3.1 | 12.9 | 2.5 | 3.3 | 0.9
O=C(OCc1nc2ccc(Cl)cc2n1CCO)c1ccccc1C(=O)c1ccccc1 | -7.0 | 7.5 | 7.1 | 60.2* | 0.9
CC(C)(C)NC(=O)COc1ccc(CNCCc2ccccc2)cc1 | -19.9 | 1.4 | 11.2 | 86.7* | 1
O=C1CSC(c2ccccc2)N1c1nnc(C23CC4CC(CC(C4)C2)C3)s1 (centres undefined) | 31.7 | 11.7 | 3.3 | -0.9 | 0.9
Cn1c(C(=O)NC2CCCCC2)cc2sccc21 | 3.3 | 11.2 | 2.7 | 4.0 | 0.9
COc1ccc(CC(=O)NCc2ccco2)cc1OC | -6.0 | -8.0 | -0.1 | -6.5 | 1.1
COc1cc(OC)c(C(=O)Nc2cccc(C(C)=O)c2)cc1OC | -5.9 | 3.4 | 4.4 | 13.8 | 1
N#Cc1sc2nc(C3CC3)cc(-c3ccc(Cl)cc3)c2c1N | 72.0* | 23.8 | 10.4 | 9.4 | 0.8
COc1cc(C(=O)OC(C)C(=O)Nc2ccc3c(c2)OCO3)ccc1OCc1c(C)noc1C (centres undefined) | 12.6 | 11.0 | -4.4 | -1.2 | 0.9
O=C(CNC(=O)c1cccc(F)c1)N/N=C/c1ccc([N+](=O)[O-])s1 | -10.5 | 26.5 | 2.4 | 100.4* | 0.7
CCc1ccc(NC(=S)NCC2CCCN2CC)cc1 (centres undefined) | -6.1 | 5.6 | 3.4 | 36.4 | 0.9
Cc1ccc(C(=O)NNC(=S)Nc2cccc3ccccc23)s1 | 22.4 | 26.2 | -2.0 | -1.9 | 0.7
C[C@H](NC(=O)c1ccccc1)C(=O)Nc1nc(-c2ccccn2)cs1 | 10.1 | -4.6 | 18.8 | 13.5 | 1
C=CCN(C(=O)CSc1nc2c(sc3ccccc32)c(=O)n1CCN(CC)CC)c1ccccc1 | 32.2 | 24.6 | -1.3 | 31.9 | 0.8
CCOc1ccc(OCCCCNCCN)cc1 | -8.3 | 6.1 | -3.9 | 85.7* | 0.9
SMILES | WT yeast gro inh | Diaph inh CS | G6PDH counter | L major viab | Diaph act CS
COc1cc(SC)ccc1C(=O)Nc1ccc(C)cc1 | 9.6 | 1.7 | 10.2 | -3.3 | 1
O=C(CC(=O)c1cc(Cl)ccc1O)c1ccccc1 | 62.4 | 12.1 | -21.4 | 99.5* | 0.9
COc1ccc(-c2nc(-c3ccccn3)no2)cc1 | 64.4* | 12.5 | 17.1 | -0.2 | 0.9
COc1ccc(-c2nc(CN3CCCCC3c3nccn3C)c(C)o2)c(C)c1C (centres undefined) | 74.8* | 2.4 | 4.9 | 96.5* | 1
CN1CCN(Cc2nc3ccccc3c(=O)n2Cc2nc(-c3ccc4ccccc4c3)cs2)CC1 | 80.7* | 15.9 | -22.9 | 100.3* | 0.8
Cc1ccc(N=C/C(C(=O)C(F)(F)F)=C(\O)c2ccco2)cc1Cl | 6.2 | 8.9 | -15.2 | -5.4 | 0.9
CCNC(=S)N/N=C/c1cccs1 | 11.4 | 11.5 | 1.1 | 99.6* | 0.9
Cc1ccc(-n2cccc2/C=C2/C(=N)N3C(=NC2=O)SN=C3S(C)(=O)=O)cc1Cl | 16.8 | 47.9 | -14.4 | -3.0 | 0.5
CC1CN(C2=Nc3cccc4cccc2c34)CC(C)O1 (centres undefined) | 8.5 | 10.2 | 10.3 | 24.3 | 0.9
COc1ccc(NC(=O)N2CCN(c3nc4ccccc4n3C(C)C)CC2)cc1 | -5.3 | . | 17.2 | 5.5 | .
CCCc1cc(-c2n[nH]c(=S)n2CC(C)C)cs1 | 62.4* | 18.5 | 6.2 | -5.2 | 0.8
COc1ccc(N2CCN(S(=O)(=O)c3ccc4c(c3)OCCO4)CC2)cc1 | 1.7 | 26.6 | 9.3 | 4.4 | 0.7
Fc1cccc(Cn2cc(C(=S)N3CCOCC3)c3ccccc32)c1 | 24.5 | 17.7 | 2.0 | 17.4 | 0.8
O=C(Nc1ccccc1)N1CCN(c2ccc(C(F)(F)F)cn2)CC1 | 2.6 | 16.0 | -8.3 | 0.3 | 0.8
Cc1cc(C)c(Nc2cc(S(=O)(=O)O)c(N)c3c2C(=O)c2ccccc2C3=O)c(C)c1 | 45.6 | 80.2* | -17.7 | -2.7 | 0.2
COc1cc(/C(C)=N/NC(=O)C(O)(c2ccccc2)c2ccccc2)ccc1O | -0.8 | -7.3 | 8.6 | 5.7 | 1.1
COc1ccc(COc2cc(-c3cccc(OC)c3)nc3ccc(NC(=O)c4ccccc4)cc23)cc1 | -0.7 | 8.8 | 19.7 | 68.4* | 0.9
CCOC(=O)c1c(C)nc2sc(C(=O)Nc3ccc(OC)cc3)c(N)c2c1-c1ccc(OC)cc1 | 20.5 | 33.3 | -1.4 | 21.3 | 0.7
O=C(CSCc1ccc(F)cc1)NCc1ccco1 | -7.3 | 0.3 | 4.4 | -2.3 | 1
O=C(Nc1ccc2c(c1)OCO2)c1cc(-c2ccncc2)nc2ccccc12 | -4.3 | 6.4 | 3.1 | 2.8 | 0.9
O=C(COC(=O)Cc1cccc(C(F)(F)F)c1)Nc1ccccc1 | 5.2 | 0.6 | 1.2 | -8.8 | 1
FC(F)(F)c1cccc(NC(=S)NCc2ccc(Cl)cc2)c1 | 75.2* | 8.7 | 0.2 | 1.0 | 0.9
CCOc1ccc(N2CC(C(=O)Nc3ccccc3N3CCOCC3)CC2=O)cc1 (centres undefined) | 2.2 | -3.3 | 4.8 | 76.6* | 1
O=C(c1ccccn1)N1N=C2/C(=C/c3ccc(F)cc3)CCCC2C1c1ccc(F)cc1 (centres undefined) | 74.5* | 29.6 | -4.1 | 17.9 | 0.7
Cn1c(NCCCN2CCOCC2)nc2c1c(=O)n(Cc1ccc(Cl)cc1)c(=O)n2C | 18.8 | 7.6 | 5.4 | 74.1* | 0.9
CCCC(=O)Nc1cccc(S(=O)(=O)N(C)c2ccccc2)c1 | -17.4 | 9.6 | 10.0 | 67.4* | 0.9
C=CCNC(=S)N/N=C/c1ccc(C(C)(C)C)cc1 | 76.5* | 12.9 | 6.5 | 18.3 | 0.9
